Rows were chosen to be rich in hits. Some 2.3% of all compounds tested hit in one or more screens of this group.
TRPC4 act: opens the mouse TRPC4 cation channel; Q9QUQ5; HEK293 TRPC4beta/mu-opioid, Fluo4 calcium fluorescence; hits give high values; B-score at 10 µM; hit rate 0.49% among 310,000; AID 2237;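 active means B-score above 5 SD of library B-scores, and initial fluorescence ratio not above library mean plus 5 SD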;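 further: positive B-score marks a calcium rise read as TRPC4 activation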
Target sequence (Q9QUQ5 whole entry, looked up): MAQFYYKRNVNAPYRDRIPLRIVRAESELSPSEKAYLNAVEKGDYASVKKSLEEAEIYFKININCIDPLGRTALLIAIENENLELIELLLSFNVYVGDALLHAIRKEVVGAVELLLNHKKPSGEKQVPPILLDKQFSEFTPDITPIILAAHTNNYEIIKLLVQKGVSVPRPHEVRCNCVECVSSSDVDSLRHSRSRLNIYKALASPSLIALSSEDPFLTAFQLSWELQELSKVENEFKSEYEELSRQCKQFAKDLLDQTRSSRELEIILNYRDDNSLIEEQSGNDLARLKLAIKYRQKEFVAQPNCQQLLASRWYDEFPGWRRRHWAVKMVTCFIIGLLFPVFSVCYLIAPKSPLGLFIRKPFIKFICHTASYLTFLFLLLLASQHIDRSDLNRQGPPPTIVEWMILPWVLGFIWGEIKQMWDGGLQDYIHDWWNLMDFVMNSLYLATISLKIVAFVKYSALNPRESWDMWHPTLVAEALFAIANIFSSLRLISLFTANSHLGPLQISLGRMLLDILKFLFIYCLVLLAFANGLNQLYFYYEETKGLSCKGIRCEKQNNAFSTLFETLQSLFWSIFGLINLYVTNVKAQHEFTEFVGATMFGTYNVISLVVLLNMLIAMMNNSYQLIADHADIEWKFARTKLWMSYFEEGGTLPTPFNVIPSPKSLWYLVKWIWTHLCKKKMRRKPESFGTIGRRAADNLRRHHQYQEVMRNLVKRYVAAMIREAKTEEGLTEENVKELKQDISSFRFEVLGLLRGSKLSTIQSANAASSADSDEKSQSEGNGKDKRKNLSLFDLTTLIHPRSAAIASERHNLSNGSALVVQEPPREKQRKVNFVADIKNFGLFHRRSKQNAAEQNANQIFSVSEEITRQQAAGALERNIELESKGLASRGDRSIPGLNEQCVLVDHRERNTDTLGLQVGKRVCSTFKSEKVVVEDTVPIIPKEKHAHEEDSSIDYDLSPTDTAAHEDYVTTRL
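Material: HEK293 stable line with TRPC4beta plus mu-opioid receptor; technique: Fluo4 calcium-sensitive dye fluorescence, kinetic, 1 Hz baseline; timing: Fluo4 dye loading 45 min at room temperature, 110 s recording; controls: assay buffer as low control, maximal DAMGO as high control; read-out: integrated baseline-normalised fluorescence ratio, converted to per-well B score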
TRPC6 inh: mouse TRPC6 channel inhibition | hit rate 1.1% among 310,000 | B-score at 10 µM | AID 2553 | HEK293-TRPC6, membrane potential dye, ACh-evoked depolarization; hits give low values | Q61143;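 active means B-score under library mean minus 3 SD, initial fluorescence not abnormally high, positive integrated signal ratio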;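 further: B-score derived from integrated fluorescence ratio over the kinetic read; more negative B-score means stronger inhibition of depolarization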
TRPC6 act: activators of mouse TRPC6 channel; Q61143; HEK293-TRPC6 membrane potential dye fluorescence; hits give high values; B-score at 10 µM; hit rate 0.13% among 310,000;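 active means B-score of the integrated fluorescence ratio above library mean plus 3 SD, and starting fluorescence ratio within library mean plus 5 SD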;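 further: higher score means more depolarization so channel activation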
TRPC4 potent: TRPC4 (mouse) allosteric potentiation; B-score at 10 µM; Q9QUQ5; hit rate 0.42% among 310,000; HEK293 TRPC4beta/mu-opioid, DAMGO EC20, Fluo-4 Ca2+ flux; hits give high values;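 active means B-score of calcium response area above 5 SD of library B-scores, with initial fluorescence ratio within 5 SD of library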
TRPC4 block: TRPC4 (mouse) channel inhibition; HEK293 TRPC4beta/mu-opioid, DAMGO-evoked Fluo4 calcium flux; hits give low values; B-score at 10 µM; hit rate 0.39% among 300,000;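 active means B-score over 3 SD under the library average, no early fluorescence shift, positive overall ratio signal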
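material = TRPC4beta/mu-opioid receptor HEK293 cell line | probe or stimulus = sequential submaximal and maximal DAMGO stimulation | compound dosing = one concentration per compound | measured by = Fluo4 Ca2+ flux fluorescence | evaluation = integrated fluorescence ratio relative to baseline, converted to per-well B score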
TRPC4 sel inh 2: second check of whether TRPC6 inhibitors also affect mouse TRPC4; shares compounds with TRPC6 inh; HEK293 TRPC4/MOR, membrane potential dye fluorescence; channel activated by saturating DAMGO dose; inhibition, % at 10 µM; hit rate 42% among 920; AID 2776;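 active means compounds whose fluorescence signal differed from control wells by over 3 SD, either direction, in both duplicate plates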
TRPC4 spec: mouse TRPC4 off-target activity of TRPC6 inhibitors | shares compounds with TRPC6 inh | HEK293 TRPC4/mu-opioid, membrane potential fluorescence | activity change, negative = inhibition, % at 10 µM | hit rate 61% among 920;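 active means rise or fall in signal beyond 3 SD of buffer-only wells in both replicate plates, either sign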;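 further: integrated kinetic ratio of fluorescence range over baseline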
HEK293 MPD ctr 2-1: second check of TRPC6 inhibitor effects in parental HEK293 cells; parental HEK293 membrane potential dye fluorescence; maximal acetylcholine challenge after compound addition; signal change vs control, % at 10 µM; AID 2779; shares compounds with TRPC6 inh; hit rate 31% among 920;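 active means membrane potential signal moving either way by over 3 SD of the maximum-effect control, in both duplicate plates, meaning non-specific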
HEK293 MPD ctr-1: parental HEK293 nonspecific activity of TRPC6 inhibitors; shares compounds with TRPC6 inh; parental HEK293 membrane potential dye fluorescence; membrane potential signal change, % at 10 µM; hit rate 60% among 920; AID 2780;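 active means membrane potential signal shifting up or down by more than 3 SD of buffer-only wells, on both duplicate plates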
HEK293 MPD ctr-2: counter-screen for TRPC6 modulators: effect in parental HEK293 cells; shares compounds with TRPC6 inh; membrane potential dye fluorescence; membrane potential signal change, % at 10 µM; hit rate 51% among 2,400;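 active means membrane potential signal moves up or down beyond 5 SD from buffer-only wells, on both duplicate plates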
HEK293 MPD ctr 2-2: parental HEK293 nonspecific activity of TRPC6 modulators, second screen | shares compounds with TRPC6 inh | membrane potential dye fluorescence; after compound, maximal acetylcholine stimulation | inhibition, % at 10 µM | hit rate 14% among 2,400;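 active means membrane potential signal drops by more than 5 SD from the mean control signal, in both duplicate plates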
TRPC4/MOR mod: selectivity of TRPC6 modulators against mouse TRPC4 | shares compounds with TRPC6 inh | AID 488927 | HEK293 TRPC4/mu-opioid, membrane potential fluorescence | hit rate 69% among 2,400 | percent change from control (negative = decrease, positive = increase), % at 10 µM;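 active means membrane potential signal moved up or down beyond 5 SD of buffer control wells, in both duplicate plates, actives on both sides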
TRPC4/MOR inh 2: second check of whether TRPC6 modulators also affect mouse TRPC4 | HEK293 TRPC4/mu-opioid, membrane potential dye fluorescence; stimulated with maximal-effect DAMGO | hit rate 55% among 2,400 | inhibition, % at 10 µM | shares compounds with TRPC6 inh;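 active means drop in membrane potential signal beyond 5 SD of the control wells in both duplicate plates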;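 further: TRPC4 counter screen for TRPC6 hits run under conditions tuned for TRPC6 not TRPC4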
TRPC6 block conf: mouse TRPC6 inhibitor confirmation. HEK293-TRPC6, membrane potential dye, ACh-evoked depolarization. hit rate 43% among 3,300. inhibition, % at 10 µM. shares compounds with TRPC6 inh;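 active means fluorescence ratio falls more than 5 SD below the full-stimulation control mean, in both duplicate runs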;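 further: integrated fluorescence ratio of peak minus minimum over baseline after agonist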
TRPC6 act confirm: mouse TRPC6 activator confirmation | shares compounds with TRPC6 inh | HEK293-TRPC6 membrane potential dye fluorescence, FDSS | activation, % at 10 µM | hit rate 11% among 2,800 | AID 488961;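 active means ratio signal rise beyond 5 SD above unstimulated control wells' mean, seen in both duplicate runs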
Numbers stand for hits; n = inactive; x = no result shown.

SMILES	TRPC4 act	TRPC6 inh	TRPC6 act	TRPC4 potent	TRPC4 block	HEK293 MPD ctr-2	HEK293 MPD ctr 2-2	TRPC4/MOR mod	TRPC4/MOR inh 2	TRPC6 block conf	TRPC6 act confirm	others
CC/C(=N\N=C1\SC(C)C(=O)N1Cc1ccco1)c1ccccc1 (configuration not stated)	n	n	n	n	n	x	x	x	x	x	x
CCn1c(NC(=O)c2ccccc2)nc2ccccc21	n	n	n	n	n	x	x	x	x	x	x
COc1ccc(/C=N/n2c(C)nc3ccccc3c2=O)cc1OC	n	-6.27	n	n	n	n	n	n	n	n	n
CCN(CC)S(=O)(=O)c1ccc(N2CCCCC2)c(NC(=O)c2ccncc2)c1	n	-6.61	n	n	n	x	x	x	x	n	x	TRPC4 sel inh 2=n;TRPC4 spec=10.0%;HEK293 MPD ctr 2-1=n;HEK293 MPD ctr-1=6.7%
CN1CCN(c2ccc(-c3cccc(NC(=O)COc4ccc(Cl)cc4Cl)c3)nn2)CC1	n	n	n	n	n	x	x	x	x	x	x
Cc1nn(-c2cccc(Cl)c2)c2nc(-c3ccco3)cc(C(=O)O)c12	n	n	n	n	n	x	x	x	x	x	x
O=c1c2cc(Cl)ccc2nc(-c2ccccc2)n1O	n	n	n	n	n	x	x	x	x	x	x
CCCCOC(=O)c1ccc(NC(=O)c2ocnc2C)cc1	n	-6.68	n	n	n	x	x	x	x	n	n	TRPC4 sel inh 2=n;TRPC4 spec=n;HEK293 MPD ctr 2-1=n;HEK293 MPD ctr-1=n
Cc1cc(=O)[nH]c(N2CCN(C(=O)c3ccco3)CC2)n1	n	n	n	n	n	x	x	x	x	x	x
O=C(NCCN1CCOCC1)c1cnn2c(-c3ccccc3)cc(-c3ccccc3)nc12	n	-7.5	n	n	n	x	x	x	x	n	n	TRPC4 sel inh 2=n;TRPC4 spec=n;HEK293 MPD ctr 2-1=n;HEK293 MPD ctr-1=-130%
COc1cc([N+](=O)[O-])ccc1-c1ccc(/C=N\n2cnnc2)o1	n	-9.3	n	n	n	n	n	-61%	39%	n	n
Cc1sc2nc(CN3CCCCC3)nc(Nc3ccc4c(c3)OCCO4)c2c1C	n	-5	n	n	n	n	n	n	n	44%	x
Cc1cccc(C(=O)NN2C(=O)C3C(c4ccccc4)C=CC(c4ccccc4)C3C2=O)c1 (configuration not stated)	n	-5	n	n	n	n	n	n	n	n	n
CCOC(=O)C1(C)/C(=N/Nc2ccccc2Cl)C(=O)C(=O)N1c1ccccc1 (configuration not stated)	n	-5.06	n	n	n	-76.5%	n	-21.0%	48.5%	n	n
CC1CN(C(=S)NC(=O)c2ccco2)CC(C)O1 (configuration not stated)	n	n	n	n	n	x	x	x	x	x	x
N#CCC(=O)N/N=C/c1cc([N+](=O)[O-])ccc1N1CCOCC1	n	n	n	n	n	x	x	x	x	x	x
Cc1ccc(S(=O)(=O)NCCNc2ccc([N+](=O)[O-])cc2)cc1	n	-5.63	n	n	n	n	n	-14.0%	n	n	n
CC(=O)Nc1ccc(C(=O)NCC(c2ccco2)N(C)C)cc1 (configuration not stated)	n	n	n	n	n	x	x	x	x	x	x
Cc1ccc(S(=O)(=O)Nc2c(C(=O)O)[nH]c3ccccc23)c(C)c1	n	n	n	n	n	x	x	x	x	x	x
CN(C)CCSc1nc(-c2ccccc2)nc2c1CCC2	n	n	n	n	n	x	x	x	x	x	x
Cc1ccc(C)c(N2CCN(C(=O)c3ccc(NS(=O)(=O)c4c(C)noc4C)cc3)CC2)c1	n	-6.5	n	n	n	n	n	-15.0%	50.5%	74.0%	n
CCSC(=Nc1ccccc1)Nc1ccccc1	n	n	n	n	n	x	x	x	x	x	x
CCOC(=O)C1(Cc2cccc(OC)c2)CCN(Cc2ccc(OC)c(OC)c2)CC1	n	n	n	n	n	x	x	x	x	x	x
COc1cc(CN(C2CCCCC2C)S(=O)(=O)c2ccc(S(=O)(=O)NC3CC3)cc2)cc(OC)c1OC (configuration not stated)	n	n	n	n	n	x	x	x	x	x	x
COCCn1c(=N)c(C(=O)NCc2ccco2)cc2c(=O)n3cc(C)ccc3nc21	n	-8.24	n	n	x	422.5%	119.5%	-74.0%	39.5%	50.5%	n
SMILES	TRPC4 act	TRPC6 inh	TRPC6 act	TRPC4 potent	TRPC4 block	HEK293 MPD ctr-2	HEK293 MPD ctr 2-2	TRPC4/MOR mod	TRPC4/MOR inh 2	TRPC6 block conf	TRPC6 act confirm	others
Cc1nc2ccccn2c1C(=O)N=Nc1c(O)[nH]c2ccccc12	n	n	n	n	n	x	x	x	x	x	x
COc1cc(/C=C2\C(C)=C(C#N)c3nc(N)c(C#N)c(C)c32)ccc1OCC(=O)O	n	n	n	n	n	x	x	x	x	x	x
CN1CCN(c2ccc(NC(=O)COc3ccccc3)cc2Cl)CC1	n	n	n	n	n	x	x	x	x	x	x
CCCN(CC(=O)Nc1ccccc1C)C(=O)c1ccc(=O)n(Cc2ccccc2)n1	n	-5.1	n	n	n	89.5%	n	16.5%	n	n	n
COc1ccc(S(=O)(=O)N2CCCCCC2)cc1C(=O)NCCOc1ccc(C)cc1	n	-5.51	n	n	n	172.0%	n	27.0%	n	n	x
CCCCOc1ccc(CN=C(N)N)cc1Cl	n	n	n	n	n	x	x	x	x	x	x
O=c1c([N+](=O)[O-])c(NCCN2CCCCCC2)c2ccccc2n1-c1ccccc1	n	-6.3	n	n	n	n	n	-16%	80%	50%	n
CCCCN(C)C(=O)CCC(=O)Nc1ccc2nc(N3CCOCC3)cc(C)c2c1	n	-7.64	n	n	n	x	x	x	x	n	n	TRPC4 sel inh 2=n;TRPC4 spec=-20.1%;HEK293 MPD ctr 2-1=n;HEK293 MPD ctr-1=-326.0%
CCN(CC)S(=O)(=O)c1ccc(N2CCOCC2)c(NC(=O)C23CC4CC(CC(Cl)(C4)C2)C3)c1	n	-6.4	n	n	n	164.5%	n	n	n	38.5%	x
COc1ccc2cc(C(=O)Nc3ccc(S(N)(=O)=O)cc3)sc(=O)c2c1OC	n	n	n	n	n	x	x	x	x	x	x

Bioassay records as filed in PubChem.
